Measurements: ChEMBL document CHEMBL1133641, “A new class of potential chloroquine-resistance reversal agents for Plasmodia: syntheses and biological evaluation of 1-(3'-diethylaminopropyl)-3-(substituted phenylmethylene)pyrrolidines” (2000)

What was measured:
[1] = system: Plasmodium yoelii nigeriensis; assay: In Vitro inhibition of Heme Oxygenase in Cell-free parasite Plasmodium yoelii at concentration 50 uM;NI denotes nil inhibition; assay type: functional
Summary of the method: (§1)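 Heme oxygenase activity was measured as bilirubin formation in a post-mitochondrial fraction. The parasite enzyme came from cell-free P. yoelii, isolated from infected blood by density gradient centrifugation and saponin lysis. The host enzyme came from infected liver. Compounds were tested at 10–100 µM and preincubated for 10 min before the reaction was started.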

[2] = system: Plasmodium yoelii nigeriensis; assay: In Vitro inhibition of Heme Oxygenase in Cell-free parasite Plasmodium yoelii at concentration 50 uM; assay type: functional; summary of the method: as §1
[3] = system: Plasmodium yoelii nigeriensis; assay: In Vitro inhibition of Heme Oxygenase in Cell-free parasite Plasmodium yoelii at concentration 10 uM;NI denotes nil inhibition; assay type: functional; summary of the method: as §1
[4] = molecular target: T1, Glutathione S-transferase (Plasmodium yoelii yoelii) (UniProt Q7REH6); assay: Inhibition of Glutathione S-transferase in Plasmodium yoelii nigeriensis isolated from infected mice (Mus musculus) (oral); conditions: concentration not given here
T1 sequence (whole entry): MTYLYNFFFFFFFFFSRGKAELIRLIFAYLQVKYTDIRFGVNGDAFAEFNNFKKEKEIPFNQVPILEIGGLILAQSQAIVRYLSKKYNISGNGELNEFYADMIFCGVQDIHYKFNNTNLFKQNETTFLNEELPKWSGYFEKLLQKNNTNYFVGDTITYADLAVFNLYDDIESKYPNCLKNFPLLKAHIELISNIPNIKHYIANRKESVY
Summary of the method: (§2)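 Swiss albino mice carried P. yoelii nigeriensis tolerant to CQ up to 120 mg/kg. They received compound orally at 15 mg/kg body wt for 5 days. Parasites were then isolated from blood by density gradient centrifugation and saponin lysis, and enzyme inhibition was measured as percent inhibition.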

[5] = system: Plasmodium yoelii nigeriensis; assay: In Vitro inhibition of Heme Oxygenase in Cell-free parasite Plasmodium yoelii at concentration 100 uM;NI denotes nil inhibition; assay type: functional; summary of the method: as §1
[6] = system: Plasmodium yoelii nigeriensis; assay: Inhibition of heme oxygenase in Plasmodium yoelii nigeriensis isolated from infected mice (Mus musculus) (oral); assay type: functional; summary of the method: as §2
[7] = system: Plasmodium yoelii nigeriensis; assay: In Vitro inhibition of Heme Oxygenase in Cell-free parasite Plasmodium yoelii at concentration 10 uM; assay type: functional; summary of the method: as §1
[8] = system: Plasmodium yoelii nigeriensis; assay: In Vitro inhibition of Heme Oxygenase in Cell-free parasite Plasmodium yoelii at concentration 100 uM; assay type: functional; summary of the method: as §1
[9] = In Vitro evaluation on percentage inhibition in Heme Oxygenase at concentration 100 (uM) of infected host; summary of the method: as §1
[10] = In Vitro evaluation on percentage inhibition in Heme Oxygenase at concentration 50(uM) of infected host; summary of the method: as §1
[11] = system: Plasmodium yoelii nigeriensis; assay: In Vitro evaluation on percentage inhibition in Heme Oxygenase at concentration 100(uM) of Cell-free parasite Plasmodium yoelii; assay type: functional; summary of the method: as §1

Row | SMILES | NI [1] | inhibition [2] [%] | NI [3] | inhibition [4] [%] | NI [5] | Inhibition [6] [%] | inhibition [7] [%] | inhibition [8] [%] | inhibition [9] [%] | inhibition [10] [%] | inhibition [11] [%]
1 | CCN(CC)CCCN1CC/C(=C\c2ccc(OC)c(OC)c2)C1 | No inhibition | 100 | No inhibition | 80 | No inhibition | 100 | 100 | 100 |  |  | 
2 | COc1ccc([C@@H]2Sc3ccccc3N(CCN(C)C)C(=O)[C@@H]2OC(C)=O)cc1 |  | 12.5 |  |  |  |  |  |  | 84 | 41 | 29
